Like-named read-outs stand apart in the source and are kept apart here.
Type: in vitro ADME, rat
Method in brief: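 Spiked rat plasma held under storage and analysis conditions, then quantified by UPLC-MS/MS. Work-up: IS (working solution 100 ng/mL) added, protein precipitation with acetonitrile (3 volumes), vortex 1 min, centrifugation 13,000 g for 10 min at 4°C, supernatant injected. Separation: BEH C18 column at 40°C, acetonitrile/0.1% formic acid gradient at 0.40 mL/min, 3.0 min run.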

Measured: Stability in rat plasma samples

CCc1nc(C(N)=O)c(Nc2ccc(N3CCC(N4CCN(C)CC4)CC3)c(OC)c2)nc1NC1CCOCC1 [Gilteritinib]
stable: at room temperature for at least 24 h | at −20°C for at least 31 days | in the auto-sampler (10°C) for at least four hours | three complete freeze (−20°C)/thaw (RT) cycles

— publication PMC7266109 (Drug Design, Development and Therapy, 2020)
